For assay [1], the target named is P2Y purinoceptor 1 (Meleagris gallopavo) (UniProt P49652). As to the kind of experiment: In vitro antagonist activity against turkey P2Y1 receptor, expressed as percent of maximal inhibition at 100 uM. The arrangement: scale not given: the % may be the effect or the level left. The assay is classed as functional.
Assay [2] addresses P2Y purinoceptor 1 (Meleagris gallopavo, UniProt P49652). As to the kind of experiment: Inhibitory concentration against P2Y1 receptor in turkey erythrocyte membranes. The assay is classed as cell membranes. An outline of the steps:
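Turkey erythrocytes labeled 18–24 h at 37 °C with 2-[3H]myo-inositol in inositol-free DMEM, then lysed hypotonically (5 mM sodium phosphate pH 7.4, 5 mM MgCl2, 1 mM EGTA) to give ghosts. Phospholipase C assayed in Hepes pH 7.0 buffer with 1 μM GTPγS, antagonist and 30 nM 2-MeSADP, 5 min at 30 °C. Total [3H]inositol phosphates quantified by anion exchange.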

Structures are written as SMILES.

P2Y purinoceptor 1, sequence (P49652 whole entry): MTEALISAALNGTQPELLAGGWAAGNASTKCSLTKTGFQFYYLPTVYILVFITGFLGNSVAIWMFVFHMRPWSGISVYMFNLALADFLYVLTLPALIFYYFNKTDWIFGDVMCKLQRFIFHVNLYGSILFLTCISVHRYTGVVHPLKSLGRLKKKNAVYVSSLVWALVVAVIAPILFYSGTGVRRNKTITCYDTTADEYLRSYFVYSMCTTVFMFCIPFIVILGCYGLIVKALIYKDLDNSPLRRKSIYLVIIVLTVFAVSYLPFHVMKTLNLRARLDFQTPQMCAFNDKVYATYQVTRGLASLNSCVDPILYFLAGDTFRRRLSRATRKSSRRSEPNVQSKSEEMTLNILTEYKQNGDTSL
P2Y purinoceptor 1 (Meleagris gallopavo), sequence (P49652 whole entry): as above

With `CNc1nc(Cl)nc2c1ncn2C[C@H](COP(=O)(O)O)OP(=O)(O)O`, the Activity in assay [1] came out at 100%. For the same compound, in assay [2], the IC50 stood at 7860 nM.
Consider `CNc1nc(Cl)nc2c1ncn2C[C@H]1[C@H](COP(=O)(O)O)[C@@H]1COP(=O)(O)O`, for which the Activity in assay [1] stood at 100%. This compound showed a half-inhibitory concentration (IC50) in assay [2] of 1740 nM.
The like results for `CNc1nc(Cl)nc2c1ncn2CC(COP(=O)(O)O)COP(=O)(O)OP(=O)(O)O` (stereo unspecified) were, in that order, 100% and 230 nM.
The like results for `CNc1nc(Cl)nc2c1ncn2CC(COP(=O)(O)O)COP(=O)(O)O` were, in that order, 100% and 480 nM.
Compound `CNc1nc(Cl)nc2c1ncn2CC(COC(C)=O)COP(=O)(O)O` (stereo unspecified) registered an Activity in assay [1] of 65%. Moreover, 37600 nM corresponded to half-maximal inhibition in assay [2] (IC50).
The like results for `CNc1nc(Cl)nc2c1ncn2CC(CO)COP(=O)(O)O` (stereo unspecified) were, in that order, 68% and 22600 nM.
In assay [1], `CNc1nc(Cl)nc2c1ncn2CC(COP(=O)(O)O)COP(=O)(OC)OC` (stereo unspecified) gave an Activity of 78%. For the same compound, the IC50 in assay [2] came out at 31000 nM.
The like results for `CNc1nc(Cl)nc2c1ncn2C[C@@H](COP(=O)(O)O)OP(=O)(O)O` were, in that order, 100% and 1470 nM.
The like results for `CNc1ncnc2c1ncn2CCC(COP(=O)(O)O)COP(=O)(O)O` were, in that order, 100% and 1600 nM.
The like results for `CNc1nc(Cl)nc2c1ncn2CC(CCOP(=O)(O)O)CCOP(=O)(O)O` were, in that order, 100% and 2040 nM.
As to `CNc1nc(Cl)nc2c1ncn2CCC(COP(=O)(O)O)COP(=O)(O)O`, in assay [1], the Activity came to 99%. This compound yielded an IC50 in assay [2] of 840 nM.
Compound `CNc1nc(Cl)nc2c1ncn2CC1CC1(COP(=O)(O)O)COP(=O)(O)O` (stereo unspecified) displayed an Activity in assay [1] of 100%. The IC50 in assay [2] turned out to be 1900 nM.
The corresponding values for `CNc1nc(Cl)nc2c1ncn2CC1[C@H](COP(=O)(O)O)[C@H]1COP(=O)(O)O` (stereo partly specified) are 100% and 2700 nM.
The like results for `CNc1nc(Cl)nc2c1ncn2C(COP(=O)(O)O)COP(=O)(O)O` were, in that order, 100% and 4560 nM.
As to `CNc1nc(Cl)nc2c1ncn2CC=C(COP(=O)(O)O)COP(=O)(O)O`, the Activity in assay [1] was 100%. The same compound had an IC50 in assay [2] of 2100 nM.
The like results for `CNc1ncnc2c1ncn2CC(COP(=O)(O)O)COP(=O)(O)O` were, in that order, 100% and 1090 nM.
`CNc1nc(Cl)nc2c1ncn2C1CC1(COP(=O)(O)O)COP(=O)(O)O` (stereo unspecified): the Activity in assay [1] is 100%. The IC50 in assay [2] is 2360 nM.
With `CNc1nc(Cl)nc2c1ncn2C[C@@H]1[C@H](COP(=O)(O)O)[C@@H]1COP(=O)(O)O`, the Activity in assay [1] worked out at 100%. In assay [2], this compound came in with an IC50 of 2170 nM.

The IC50 is the midpoint of a concentration-inhibition curve.

The record behind these values is ChEMBL document CHEMBL1134593, “Acyclic and cyclopropyl analogues of adenosine bisphosphate antagonists of the P2Y1 receptor: structure-activity relationships and receptor docking” (J Med Chem, 2001).
